Measured values pooled from the literature.
Target: Ephrin type-B receptor 3 (EPHB3, Homo sapiens, UniProt P54753)
Residues used in one study (P54753 34-998): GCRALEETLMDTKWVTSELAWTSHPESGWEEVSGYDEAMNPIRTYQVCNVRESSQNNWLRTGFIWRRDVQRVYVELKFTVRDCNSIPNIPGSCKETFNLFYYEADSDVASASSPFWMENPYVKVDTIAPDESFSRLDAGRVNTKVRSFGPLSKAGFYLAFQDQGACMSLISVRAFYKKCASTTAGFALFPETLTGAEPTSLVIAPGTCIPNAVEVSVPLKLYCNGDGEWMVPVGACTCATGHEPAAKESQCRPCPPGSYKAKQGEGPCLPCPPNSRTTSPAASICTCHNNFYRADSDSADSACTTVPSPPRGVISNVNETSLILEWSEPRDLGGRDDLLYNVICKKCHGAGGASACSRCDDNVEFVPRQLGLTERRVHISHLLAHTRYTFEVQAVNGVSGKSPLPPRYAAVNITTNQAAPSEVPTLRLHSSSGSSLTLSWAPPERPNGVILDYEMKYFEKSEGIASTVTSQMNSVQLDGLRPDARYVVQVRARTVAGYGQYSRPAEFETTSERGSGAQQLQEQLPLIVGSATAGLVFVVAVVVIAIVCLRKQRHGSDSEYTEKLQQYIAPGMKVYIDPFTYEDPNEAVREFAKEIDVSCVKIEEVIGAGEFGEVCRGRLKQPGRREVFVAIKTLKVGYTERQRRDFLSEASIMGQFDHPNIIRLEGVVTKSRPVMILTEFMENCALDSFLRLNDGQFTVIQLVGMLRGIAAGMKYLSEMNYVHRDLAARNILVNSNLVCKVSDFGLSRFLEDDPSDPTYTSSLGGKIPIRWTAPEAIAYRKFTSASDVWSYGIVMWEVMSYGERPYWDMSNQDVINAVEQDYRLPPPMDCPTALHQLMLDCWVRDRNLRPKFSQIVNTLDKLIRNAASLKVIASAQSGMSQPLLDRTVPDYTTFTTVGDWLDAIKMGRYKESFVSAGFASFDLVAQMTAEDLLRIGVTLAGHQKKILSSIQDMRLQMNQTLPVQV

Structure (SMILES) | observed | action | technique | tested at | endpoint | result
N#CC1(c2ccccn2)CCN(Cc2cc(C(=O)O)c(=O)n3ccccc23)CC1 | cell-free assay |  | competition with immobilised ligand | 1 µM | remaining binding | 92%
Cn1cc(-c2cc(F)cc(N3CCn4c(cc5c4CCCC5)C3=O)c2CO)cc(Nc2ccc(N3CCN(C4COC4)CC3)cn2)c1=O | enzyme activity | inhibitor |  | 0.1 µM | inhibition | 7%
COc1cc(Nc2ncc(F)c(Nc3ccc4c(n3)NC(=O)C(C)(C)O4)n2)cc(OC)c1OC | binding |  |  | 10 µM | inhibition | 0%
CC(C)(C)c1cc(C=C(C#N)C#N)cc(Br)c1O | enzyme activity | inhibitor |  | 0.5 µM | remaining activity | 107%
COc1ncccc1-c1cnn2ccc(N3CCN(C(=O)OC(C)C)CC3)nc12 | binding |  | competition with immobilised ligand | 1 µM | remaining binding | 100%
Cc1nn(C)cc1-c1nc2c(N3CCN(Cc4ccc(Cl)cc4)CC3)c(Cl)cnc2[nH]1 | binding |  | competition with immobilised ligand | 1 µM | remaining binding | 77%
Cn1cncc1[C@](O)(COc1ccc(C#N)cc1-c1ccc(OC(F)(F)F)cc1)c1ccc(C#N)cc1 | cell-free assay |  | competition with immobilised ligand | 1 µM | remaining binding | 100%
O=c1[nH]c2ccccc2n1C1CCN(Cc2ccc(-c3[nH]c4cc5ncnc5cc4nc3-c3ccccc3)cc2)CC1 | cell-free assay |  |  | 0.5 µM | remaining signal | 104%
Cn1cc(-c2cccc(N3CCc4c(sc5c4CC(C)(C)C5)C3=O)c2CO)cc(Nc2ccncn2)c1=O | enzyme activity | inhibitor |  | 1 µM | inhibition | 1%
